ChEMBL document CHEMBL1649139, “A novel gene, erm(41), confers inducible macrolide resistance to clinical isolates of Mycobacterium abscessus but is absent from Mycobacterium chelonae” (2009)
Converted amounts (≈) assume the structure as drawn.

Tests used:
Format in all cases: functional
[1] = test system: Mycobacteroides abscessus; test: Antimicrobial activity against Mycobacterium abscessus isolate MC879-2 at day 5 preincubated with 0.1 ug/ml erythromycin for 3 days by broth microdilution method
[2] = test system: Mycobacteroides abscessus; test: Antimicrobial activity against Mycobacterium abscessus isolate MC1448 at day 3 preincubated with 0.1 ug/ml for 3 days by broth microdilution method
Summary of the method: (§1)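 Clarithromycin MIC by broth microdilution following CLSI guidelines. Before testing, organisms were preincubated for 3 days in medium alone or in clarithromycin or erythromycin (0.01–1 μg/ml), long enough for at least two generations judged by turbidity increase. MICs were read on day 3 and again on extended incubation out to day 14.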

[3] = test system: Mycobacteroides abscessus; test: Antimicrobial activity against Mycobacterium abscessus isolate MC879 on day 4 by broth microdilution method; settings: isolate MC879, 96 h
[4] = test system: Mycobacteroides abscessus; test: Antimicrobial activity against Mycobacterium abscessus isolate MC958 on day 4 by broth microdilution method; settings: isolate MC958, 96 h
[5] = test system: Mycobacteroides abscessus; test: Antimicrobial activity against Mycobacterium abscessus isolate MC879 on day 14 by broth microdilution method; settings: isolate MC879, 336 h
[6] = test system: Mycolicibacterium smegmatis; test: Antimicrobial activity against Mycobacterium smegmatis transformed with erm allele Mycobacterium abscessus isolate MC719 preincubated with 2 ug/ml erythromycin for 20 to 24 hrs by broth microdilution method
[7] = test system: Mycolicibacterium smegmatis; test: Antimicrobial activity against Mycobacterium smegmatis transformed with erm allele Mycobacterium abscessus isolate MC1028 preincubated with 2 ug/ml erythromycin for 20 to 24 hrs by broth microdilution method
[8] = test system: Mycolicibacterium smegmatis; test: Antimicrobial activity against Mycobacterium smegmatis transformed with erm allele Mycobacterium abscessus isolate MC1082 preincubated with 2 ug/ml erythromycin for 20 to 24 hrs by broth microdilution method
[9] = test system: Mycobacteroides abscessus; test: Antimicrobial activity against Mycobacterium abscessus isolate MC879 at day 5 by broth microdilution method; settings: isolate MC879, 120 h
Summary of the method: (§2)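 Clarithromycin MIC by broth microdilution following CLSI guidelines. Organisms were preincubated […], for 3 days before the assay. This allowed at least two generations, judged by the rise in turbidity. The MIC was read at the stated day, with incubation extended from day 3 to as long as 14 days.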

[10] = test system: Mycobacteroides abscessus; test: Antimicrobial activity against Mycobacterium abscessus isolate MC958 at day 5 by broth microdilution method; settings: isolate MC958, 120 h; summary of the method: as §2
[11] = test system: Mycobacteroides abscessus; test: Antimicrobial activity against Mycobacterium abscessus isolate MC879 at day 9 by broth microdilution method; settings: isolate MC879, 216 h; summary of the method: as §2
[12] = test system: Mycobacteroides abscessus; test: Antimicrobial activity against Mycobacterium abscessus isolate MC958 at day 9 by broth microdilution method; settings: isolate MC958, 216 h
[13] = test system: Mycobacteroides abscessus; test: Antimicrobial activity against Mycobacterium abscessus isolate MC719 at day 9 by broth microdilution method; settings: isolate MC719, 216 h; summary of the method: as §1
[14] = test system: Mycobacteroides abscessus; test: Antimicrobial activity against Mycobacterium abscessus isolate MC719 at day 3 preincubated with 0.1 ug/ml erythromycin for 3 days by broth microdilution method; summary of the method: as §1
[15] = test system: Mycobacteroides abscessus; test: Antimicrobial activity against Mycobacterium abscessus isolate MC723 at day 3 preincubated with 0.1 ug/ml erythromycin for 3 days by broth microdilution method; summary of the method: as §1
[16] = test system: Mycobacteroides abscessus; test: Antimicrobial activity against Mycobacterium abscessus isolate MC879 at day 5 preincubated with 0.1 ug/ml erythromycin for 3 days by broth microdilution method
Summary of the method: (§3)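 Clinical M. abscessus isolates were preincubated for 3 days, either in medium alone or in clarithromycin or erythromycin at 0.01 to 1 μg/ml, allowing at least two generations of growth judged by turbidity. The clarithromycin MIC was then determined by CLSI-conforming broth microdilution, with plates read on day 3 and on extended incubation (days 5 to 14).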

[17] = test system: Mycobacteroides abscessus; test: Antimicrobial activity against Mycobacterium abscessus isolate MC1082 at day 9 by broth microdilution method; settings: isolate MC1082, 216 h
Summary of the method: (§4)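 Clarithromycin MIC by CLSI-conforming broth microdilution. Before testing, cultures were preincubated for 3 days, either in medium alone or in clarithromycin or erythromycin (tested range 0.01–1 μg/ml). Preincubation ran for at least two generations, judged by turbidity increase. Plates were read on day 3 and on extended incubation at days 5 to 14.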

[18] = test system: Mycobacteroides abscessus; test: Antimicrobial activity against Mycobacterium abscessus isolate MC1082 at day 3 preincubated with 0.1 ug/ml erythromycin for 3 days by broth microdilution method; summary of the method: as §4
[19] = test system: Mycobacteroides abscessus; test: Antimicrobial activity against Mycobacterium abscessus isolate MC879 at day 9 preincubated with 0.1 ug/ml erythromycin for 3 days by broth microdilution method
Summary of the method: (§5)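 To test inducible resistance, cultures were preincubated for 3 days in clarithromycin or erythromycin, within 0.01–1 μg/ml. The period was set so cultures passed at least two generations, judged by turbidity increase. Clarithromycin MIC was then determined by CLSI-conforming broth microdilution and read on the stated day, from day 3 up to 14.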

[20] = test system: Mycobacteroides abscessus; test: Antimicrobial activity against Mycobacterium abscessus isolate MC719 at day 9 preincubated with 0.1 ug/ml erythromycin for 3 days by broth microdilution method; summary of the method: as §1
[21] = test system: Mycobacteroides abscessus; test: Antimicrobial activity against Mycobacterium abscessus isolate MC1082 at day 3 preincubated with 0.1 ug/ml for 3 days by broth microdilution method; summary of the method: as §4
[22] = test system: Mycobacteroides abscessus; test: Antimicrobial activity against Mycobacterium abscessus isolate MAB30 at day 5 preincubated with 0.1 ug/ml for 3 days by broth microdilution method; summary of the method: as §4
[23] = test system: Mycobacteroides abscessus; test: Antimicrobial activity against Mycobacterium abscessus isolate MC1028 at day 5 preincubated with 0.1 ug/ml for 3 days by broth microdilution method; summary of the method: as §4
[24] = test system: Mycobacteroides abscessus; test: Antimicrobial activity against Mycobacterium abscessus isolate MC1082 at day 5 preincubated with 0.1 ug/ml for 3 days by broth microdilution method; summary of the method: as §4
[25] = test system: Mycobacteroides abscessus; test: Antimicrobial activity against Mycobacterium abscessus isolate MAB30 at day 7 preincubated with 0.1 ug/ml for 3 days by broth microdilution method; summary of the method: as §4
[26] = test system: Mycobacteroides abscessus; test: Antimicrobial activity against Mycobacterium abscessus isolate MC1082 at day 9 preincubated with 0.1 ug/ml for 3 days by broth microdilution method; summary of the method: as §4
[27] = test system: Mycobacteroides abscessus; test: Antimicrobial activity against Mycobacterium abscessus isolate MC1082 at day 14 preincubated with 0.1 ug/ml for 3 days by broth microdilution method; summary of the method: as §4
[28] = test system: Mycobacteroides abscessus; test: Antimicrobial activity against Mycobacterium abscessus isolate MC879-2 at day 3 by broth microdilution method; settings: isolate MC879-2, 72 h
[29] = test system: Mycobacteroides abscessus; test: Antimicrobial activity against Mycobacterium abscessus isolate MC720 at day 14 preincubated with 0.1 ug/ml erythromycin for 3 days by broth microdilution method; summary of the method: as §1
[30] = test system: Mycobacteroides abscessus; test: Antimicrobial activity against Mycobacterium abscessus isolate MC719 at day 3 preincubated with 0.1 ug/ml for 3 days by broth microdilution method; summary of the method: as §1
[31] = test system: Mycobacteroides abscessus; test: Antimicrobial activity against Mycobacterium abscessus isolate MC958 at day 5 preincubated with 0.1 ug/ml for 3 days by broth microdilution method; summary of the method: as §3
[32] = test system: Mycobacteroides abscessus; test: Antimicrobial activity against Mycobacterium abscessus isolate MC720 at day 5 preincubated with 0.1 ug/ml for 3 days by broth microdilution method; summary of the method: as §3
[33] = test system: Mycobacteroides abscessus; test: Antimicrobial activity against Mycobacterium abscessus isolate MC724 at day 5 preincubated with 0.1 ug/ml for 3 days by broth microdilution method; summary of the method: as §3
[34] = test system: Mycobacteroides abscessus; test: Antimicrobial activity against Mycobacterium abscessus isolate MC879 at day 9 preincubated with 0.1 ug/ml for 3 days by broth microdilution method; summary of the method: as §5
[35] = test system: Mycobacteroides abscessus; test: Antimicrobial activity against Mycobacterium abscessus isolate MC879 at day 14 preincubated with 0.1 ug/ml for 3 days by broth microdilution method; summary of the method: as §5

Work on `CC[C@H]1OC(=O)[C@H](C)[C@@H](O[C@H]2C[C@@](C)(OC)[C@@H](O)[C@H](C)O2)[C@H](C)[C@@H](O[C@@H]2O[C@H](C)C[C@H](N(C)C)[C@H]2O)[C@](C)(OC)C[C@@H](C)C(=O)[C@H](C)[C@@H](O)[C@]1(C)O` [CLARITHROMYCIN] yielded an MIC [1] of over 32 µg/mL, an MIC [2] of over 32 µg/mL and an MIC [3] of at most 2 µg/mL. It also gave an MIC [4] of at most 2 µg/mL, an MIC [5] of 32 µg/mL (≈ 42.8 µM) and an MIC [6] of 16 µg/mL. The MIC [7] was at most 0.5 µg/mL, the MIC [8] was at most 0.5 µg/mL and the MIC [9] was 1 µg/mL (≈ 1.34 µM). For the same molecule, the MIC [10] was 1 µg/mL (≈ 1.34 µM), the MIC [11] was over 32 µg/mL and the MIC [12] was over 32 µg/mL. For the same molecule, the MIC [13] was over 32 µg/mL, the MIC [14] was at most 0.5 µg/mL and the MIC [15] was at most 0.5 µg/mL. For the same molecule, the MIC [16] was 4 µg/mL, the MIC [17] was at most 0.5 µg/mL and the MIC [18] was at most 0.5 µg/mL. For the same molecule, the MIC [19] was over 32 µg/mL, the MIC [20] was over 32 µg/mL and the MIC [21] was at most 0.5 µg/mL. For the same molecule, the MIC [22] was at most 0.5 µg/mL, the MIC [23] was at most 0.5 µg/mL and the MIC [24] was at most 0.5 µg/mL. The MIC [25] was at most 0.5 µg/mL, the MIC [26] was at most 0.5 µg/mL and the MIC [27] was at most 0.5 µg/mL. It also gave an MIC [28] of over 32 µg/mL, an MIC [29] of over 32 µg/mL and an MIC [30] of at most 0.5 µg/mL. The MIC [31] was 4 µg/mL (≈ 5.35 µM), the MIC [32] was 4 µg/mL (≈ 5.35 µM) and the MIC [33] was 4 µg/mL (≈ 5.35 µM). The MIC [34] was over 32 µg/mL and the MIC [35] was over 32 µg/mL.
